Measured values as given in ChEMBL document CHEMBL4387713, “Galloyl Carbohydrates with Antiangiogenic Activity Mediated by Capillary Morphogenesis Gene 2 (CMG2) Protein Binding” (J Med Chem, 2019).

Target: Anthrax toxin receptor 2 (Homo sapiens, UniProt P58335, C178A/R40C)
Experiment: Inhibition of AF488-labelled PA binding to AF546- labelled GST-tagged CMG2 R40C/C178A double mutant (unknown origin) expressed in Escherichia coli BL21 DE3 measured after 4 hrs by FRET assay
Conditions: not given

Anthrax toxin receptor 2, sequence (P58335 whole entry, looked up, stated change not applied): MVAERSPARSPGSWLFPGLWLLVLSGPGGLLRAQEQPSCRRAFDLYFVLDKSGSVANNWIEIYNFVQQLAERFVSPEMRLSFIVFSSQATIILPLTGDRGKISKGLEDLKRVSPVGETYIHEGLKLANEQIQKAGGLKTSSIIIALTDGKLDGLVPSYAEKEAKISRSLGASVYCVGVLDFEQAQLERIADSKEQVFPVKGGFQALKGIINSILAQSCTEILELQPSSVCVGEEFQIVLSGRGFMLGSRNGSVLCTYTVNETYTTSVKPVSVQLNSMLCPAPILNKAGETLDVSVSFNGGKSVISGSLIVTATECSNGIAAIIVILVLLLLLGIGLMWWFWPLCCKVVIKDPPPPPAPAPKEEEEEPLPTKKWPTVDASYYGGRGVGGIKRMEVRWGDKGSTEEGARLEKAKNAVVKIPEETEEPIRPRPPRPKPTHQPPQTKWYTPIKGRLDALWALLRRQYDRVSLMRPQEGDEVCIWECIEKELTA

Structure (SMILES)	IC50 [nM]
O=C(OC[C@H]1O[C@@H](OC(=O)c2ccc(O)c(O)c2O)[C@@H](OC(=O)c2ccc(O)c(O)c2O)[C@@H](OC(=O)c2ccc(O)c(O)c2O)[C@@H]1OC(=O)c1ccc(O)c(O)c1O)c1ccc(O)c(O)c1O	132
O=C(OC[C@H]1O[C@H](OC(=O)c2cc(O)c(O)c(O)c2)[C@@H](OC(=O)c2cc(O)c(O)c(O)c2)[C@@H](OC(=O)c2cc(O)c(O)c(O)c2)[C@@H]1OC(=O)c1cc(O)c(O)c(O)c1)c1cc(O)c(O)c(O)c1	100
O=C(OC[C@H]1O[C@H](OC(=O)c2ccc(O)c(O)c2O)[C@@H](OC(=O)c2ccc(O)c(O)c2O)[C@@H](OC(=O)c2ccc(O)c(O)c2O)[C@@H]1OC(=O)c1ccc(O)c(O)c1O)c1ccc(O)c(O)c1O	> 10000
O=C(OC[C@H]1O[C@H](O[C@H]2O[C@H](COC(=O)c3cc(O)c(O)c(O)c3)[C@@H](OC(=O)c3cc(O)c(O)c(O)c3)[C@H](OC(=O)c3cc(O)c(O)c(O)c3)[C@H]2OC(=O)c2cc(O)c(O)c(O)c2)[C@@H](OC(=O)c2cc(O)c(O)c(O)c2)[C@@H](OC(=O)c2cc(O)c(O)c(O)c2)[C@@H]1OC(=O)c1cc(O)c(O)c(O)c1)c1cc(O)c(O)c(O)c1	> 10000
O=C(OC[C@H]1O[C@H](O[C@H]2[C@H](OC(=O)c3ccc(O)c(O)c3O)[C@@H](OC(=O)c3ccc(O)c(O)c3O)[C@H](OC(=O)c3ccc(O)c(O)c3O)O[C@@H]2COC(=O)c2ccc(O)c(O)c2O)[C@H](OC(=O)c2ccc(O)c(O)c2O)[C@@H](OC(=O)c2ccc(O)c(O)c2O)[C@@H]1OC(=O)c1ccc(O)c(O)c1O)c1ccc(O)c(O)c1O	1160
O=C(OC[C@H]1O[C@@H](OC(=O)c2cc(O)c(O)c(O)c2)[C@H](OC(=O)c2cc(O)c(O)c(O)c2)[C@@H](OC(=O)c2cc(O)c(O)c(O)c2)[C@@H]1OC(=O)c1cc(O)c(O)c(O)c1)c1cc(O)c(O)c(O)c1 [PENTAGALLOYL GLUCOSE]	607
O=C(OC[C@H]1OC(O)[C@H](OC(=O)c2cc(O)c(O)c(O)c2)[C@@H](OC(=O)c2cc(O)c(O)c(O)c2)[C@H]1OC(=O)c1cc(O)c(O)c(O)c1)c1cc(O)c(O)c(O)c1 (stereo partly drawn)	167
O=C(OC[C@H]1O[C@H](O[C@H]2O[C@H](COC(=O)c3ccc(O)c(O)c3O)[C@@H](OC(=O)c3ccc(O)c(O)c3O)[C@H](OC(=O)c3ccc(O)c(O)c3O)[C@H]2OC(=O)c2ccc(O)c(O)c2O)[C@@H](OC(=O)c2ccc(O)c(O)c2O)[C@@H](OC(=O)c2ccc(O)c(O)c2O)[C@@H]1OC(=O)c1ccc(O)c(O)c1O)c1ccc(O)c(O)c1O	> 10000
O=C(OCC(OC(=O)c1ccc(O)c(O)c1O)[C@@H]1O[C@H](OC(=O)c2ccc(O)c(O)c2O)[C@H](OC(=O)c2ccc(O)c(O)c2O)[C@H]1OC(=O)c1ccc(O)c(O)c1O)c1ccc(O)c(O)c1O (single isomer, unassigned)	> 10000
O=C(OC[C@H]1O[C@@H](OC(=O)c2cc(O)c(O)c(O)c2)[C@@H](OC(=O)c2cc(O)c(O)c(O)c2)[C@@H](OC(=O)c2cc(O)c(O)c(O)c2)[C@@H]1OC(=O)c1cc(O)c(O)c(O)c1)c1cc(O)c(O)c(O)c1	58
O=C(O[C@@H]1OC[C@@H](OC(=O)c2ccc(O)c(O)c2O)[C@@H](OC(=O)c2ccc(O)c(O)c2O)[C@H]1OC(=O)c1ccc(O)c(O)c1O)c1ccc(O)c(O)c1O	> 10000
O=C(O[C@@H]1OC[C@@H](OC(=O)c2cc(O)c(O)c(O)c2)[C@@H](OC(=O)c2cc(O)c(O)c(O)c2)[C@H]1OC(=O)c1cc(O)c(O)c(O)c1)c1cc(O)c(O)c(O)c1	> 10000
O=C(OC[C@H]1OC(OC(=O)c2ccc(O)c(O)c2O)[C@H](OC(=O)c2ccc(O)c(O)c2O)[C@@H](OC(=O)c2ccc(O)c(O)c2O)[C@@H]1OC(=O)c1ccc(O)c(O)c1O)c1ccc(O)c(O)c1O (stereo partly drawn)	3420
O=C(OC[C@H]1O[C@H](O[C@H]2[C@H](OC(=O)c3cc(O)c(O)c(O)c3)[C@@H](OC(=O)c3cc(O)c(O)c(O)c3)[C@H](OC(=O)c3cc(O)c(O)c(O)c3)O[C@@H]2COC(=O)c2cc(O)c(O)c(O)c2)[C@H](OC(=O)c2cc(O)c(O)c(O)c2)[C@@H](OC(=O)c2cc(O)c(O)c(O)c2)[C@@H]1OC(=O)c1cc(O)c(O)c(O)c1)c1cc(O)c(O)c(O)c1	> 10000
O=C(O[C@H]1OC[C@@H](OC(=O)c2ccc(O)c(O)c2O)[C@@H](OC(=O)c2ccc(O)c(O)c2O)[C@H]1OC(=O)c1ccc(O)c(O)c1O)c1ccc(O)c(O)c1O	> 10000

Test system: EA.hy 926
Experiment: Antimigratory activity in human EAhy926 cells measured at 10 mins interval for 12 hrs by time-lapse transmitted light microscopy
Conditions: not given

Structure (SMILES)	IC50 [nM]
O=C(OC[C@H]1O[C@@H](OC(=O)c2cc(O)c(O)c(O)c2)[C@@H](OC(=O)c2cc(O)c(O)c(O)c2)[C@@H](OC(=O)c2cc(O)c(O)c(O)c2)[C@@H]1OC(=O)c1cc(O)c(O)c(O)c1)c1cc(O)c(O)c(O)c1	365 to 400

Test system: Mus musculus
Experiment: Inhibition of basic fibroblast growth factor-induced corneal angiogenesis in C57BL/6J mouse assessed as decrease in vessel area at 10 mg/kg administered intraperitoneally measured on 6th postoperative day relative to control
Type: functional
Conditions: ip
Procedure, shortened: (§1)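 C57BL/6J mice given 80 ng bFGF slow-release pellets in the cornea about 1.0 mm from the temporal limbus. Compound diluted 5:1 in saline, 10 mg/kg/day ip. Vehicle is DMSO/NMP/Tween/Cremophor in saline. Vessel area compared with vehicle by t-test (vehicle n = 9, treated n = 10). Body weight followed against vehicle-treated mice.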

Structure (SMILES)	inhibition in vivo at 10 mg/kg [%]
O=C(OC[C@H]1O[C@@H](OC(=O)c2cc(O)c(O)c(O)c2)[C@@H](OC(=O)c2cc(O)c(O)c(O)c2)[C@@H](OC(=O)c2cc(O)c(O)c(O)c2)[C@@H]1OC(=O)c1cc(O)c(O)c(O)c1)c1cc(O)c(O)c(O)c1	20

Test system: not listed separately
Experiment: Toxicity in C57BL/6J mouse assessed as body weight loss at 10 mg/kg, ip
Type: organism-based
Conditions: in vivo
Procedure, shortened: as §1

Structure (SMILES)	Activity
O=C(OC[C@H]1O[C@@H](OC(=O)c2cc(O)c(O)c(O)c2)[C@@H](OC(=O)c2cc(O)c(O)c(O)c2)[C@@H](OC(=O)c2cc(O)c(O)c(O)c2)[C@@H]1OC(=O)c1cc(O)c(O)c(O)c1)c1cc(O)c(O)c(O)c1	Non-Toxic
